Columns and labels:
Format in all cases: functional
Staphylococcus aureus [1] = assay: Antibacterial activity against methicillin-resistant Staphylococcus aureus 33922 infected in in vitro pharmacokinetic model assessed as time required to 99% killing at 3 mg/ml using 10^6 CFU/ml inoculum
Staphylococcus aureus [2] = assay: Antibacterial activity against methicillin-resistant Staphylococcus aureus 33827 infected in in vitro pharmacokinetic model assessed as time required to 99% killing at 3 mg/ml using 10^6 CFU/ml inoculum
Staphylococcus aureus [3] = assay: Antibacterial activity against methicillin-resistant Staphylococcus aureus 33815 infected in in vitro pharmacokinetic model assessed as time required to 99% killing at 3 mg/ml using 10^6 CFU/ml inoculum
Procedure, shortened: (§1)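 Single-compartment model in 10% MHB at 37°C with 10^6 CFU/ml inoculum. Log change in count from time 0 and times to 99%/99.9% kill from serial spiral-plate counts; at least triplicate.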

Staphylococcus aureus [4] = assay: Antibacterial activity against methicillin-resistant Staphylococcus aureus 33922 infected in in vitro pharmacokinetic model assessed as reduction in viable count at 3 mg/ml after 12 hrs using 10^6 CFU/ml inoculum
Staphylococcus aureus [5] = assay: Antibacterial activity against methicillin-resistant Staphylococcus aureus 33827 infected in in vitro pharmacokinetic model assessed as reduction in viable count at 3 mg/ml after 12 hrs using 10^6 CFU/ml inoculum
Staphylococcus aureus [6] = assay: Antibacterial activity against methicillin-resistant Staphylococcus aureus 33815 infected in in vitro pharmacokinetic model assessed as reduction in viable count at 3 mg/ml after 12 hrs using 10^6 CFU/ml inoculum; procedure, shortened: as §1
Staphylococcus aureus [7] = assay: Antibacterial activity against methicillin-resistant Staphylococcus aureus 33922 infected in in vitro pharmacokinetic model assessed as reduction in viable count at 3 mg/ml after 24 hrs using 10^6 CFU/ml inoculum
Staphylococcus aureus [8] = assay: Antibacterial activity against methicillin-resistant Staphylococcus aureus 33827 infected in in vitro pharmacokinetic model assessed as reduction in viable count at 3 mg/ml after 24 hrs using 10^6 CFU/ml inoculum
Staphylococcus aureus [9] = assay: Antibacterial activity against methicillin-resistant Staphylococcus aureus 33815 infected in in vitro pharmacokinetic model assessed as reduction in viable count at 3 mg/ml after 24 hrs using 10^6 CFU/ml inoculum; procedure, shortened: as §1
Staphylococcus aureus [10] = assay: Antibacterial activity against methicillin-resistant Staphylococcus aureus 33922 infected in in vitro pharmacokinetic model assessed as reduction in viable count at 3 mg/ml after 36 hrs using 10^6 CFU/ml inoculum
Staphylococcus aureus [11] = assay: Antibacterial activity against methicillin-resistant Staphylococcus aureus 33827 infected in in vitro pharmacokinetic model assessed as reduction in viable count at 3 mg/ml after 36 hrs using 10^6 CFU/ml inoculum
Staphylococcus aureus [12] = assay: Antibacterial activity against methicillin-resistant Staphylococcus aureus 33815 infected in in vitro pharmacokinetic model assessed as reduction in viable count at 3 mg/ml after 36 hrs using 10^6 CFU/ml inoculum; procedure, shortened: as §1
Staphylococcus aureus [13] = assay: Antibacterial activity against methicillin-resistant Staphylococcus aureus 33922 infected in in vitro pharmacokinetic model assessed as reduction in viable count at 3 mg/ml after 48 hrs using 10^6 CFU/ml inoculum
Staphylococcus aureus [14] = assay: Antibacterial activity against methicillin-resistant Staphylococcus aureus 33827 infected in in vitro pharmacokinetic model assessed as reduction in viable count at 3 mg/ml after 48 hrs using 10^6 CFU/ml inoculum
Staphylococcus aureus [15] = assay: Antibacterial activity against methicillin-resistant Staphylococcus aureus 33815 infected in in vitro pharmacokinetic model assessed as reduction in viable count at 3 mg/ml after 48 hrs using 10^6 CFU/ml inoculum; procedure, shortened: as §1
Staphylococcus aureus [16] = assay: Antibacterial activity against methicillin-resistant Staphylococcus aureus 33922 infected in in vitro pharmacokinetic model assessed as time required to 99.9% killing at 3 mg/ml using 10^6 CFU/ml inoculum
Staphylococcus aureus [17] = assay: Antibacterial activity against methicillin-resistant Staphylococcus aureus 33827 infected in in vitro pharmacokinetic model assessed as time required to 99.9% killing at 3 mg/ml using 10^6 CFU/ml inoculum
Staphylococcus aureus [18] = assay: Antibacterial activity against methicillin-resistant Staphylococcus aureus 33815 infected in in vitro pharmacokinetic model assessed as time required to 99.9% killing at 3 mg/ml using 10^6 CFU/ml inoculum; procedure, shortened: as §1
Staphylococcus aureus [19] = assay: AUBKC (0 to 24 hrs) in methicillin-resistant Staphylococcus aureus 33922 infected in in vitro pharmacokinetic model at 3 mg/ml using 10^6 CFU/ml inoculum
Procedure, shortened: (§2)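 Run in a single-compartment in vitro PK model at 37°C in 10% MHB, flow 47.9 ml/h, 10^6 CFU/ml inoculum. Viable counts over 48 h. AUBKC 0-24 and 0-48 h by log-linear trapezoidal rule, at least triplicate.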

Staphylococcus aureus [20] = assay: AUBKC (0 to 24 hrs) in methicillin-resistant Staphylococcus aureus 33827 infected in in vitro pharmacokinetic model at 3 mg/ml using 10^6 CFU/ml inoculum; procedure, shortened: as §2
Staphylococcus aureus [21] = assay: AUBKC (0 to 24 hrs) in methicillin-resistant Staphylococcus aureus 33815 infected in in vitro pharmacokinetic model at 3 mg/ml using 10^6 CFU/ml inoculum; procedure, shortened: as §2
Staphylococcus aureus [22] = assay: AUBKC (0 to 48 hrs) in methicillin-resistant Staphylococcus aureus 33922 infected in in vitro pharmacokinetic model at 3 mg/ml using 10^6 CFU/ml inoculum; procedure, shortened: as §2
Staphylococcus aureus [23] = assay: AUBKC (0 to 48 hrs) in methicillin-resistant Staphylococcus aureus 33827 infected in in vitro pharmacokinetic model at 3 mg/ml using 10^6 CFU/ml inoculum; procedure, shortened: as §2
Staphylococcus aureus [24] = assay: AUBKC (0 to 48 hrs) in methicillin-resistant Staphylococcus aureus 33815 infected in in vitro pharmacokinetic model at 3 mg/ml using 10^6 CFU/ml inoculum; procedure, shortened: as §2

In the case of `CN[C@H](CC(C)C)C(=O)N[C@H]1C(=O)N[C@@H](CC(N)=O)C(=O)N[C@H]2C(=O)N[C@H]3C(=O)N[C@H](C(=O)N[C@H](C(=O)O)c4cc(O)cc(O)c4-c4cc3ccc4O)[C@H](O)c3ccc(c(Cl)c3)Oc3cc2cc(c3O[C@@H]2O[C@H](CO)[C@@H](O)[C@H](O)[C@H]2O[C@H]2C[C@](C)(N)[C@H](O)[C@H](C)O2)Oc2ccc(cc2Cl)[C@H]1O` [VANCOMYCIN], the Time (Staphylococcus aureus [1]) is reported as 12 h, the Time (Staphylococcus aureus [2]) is reported as 24 h and the Time (Staphylococcus aureus [3]) is reported as 12 h. The log10CFU/ml (Staphylococcus aureus [4]) was 2.2, the log10CFU/ml (Staphylococcus aureus [5]) was 1.8 and the log10CFU/ml (Staphylococcus aureus [6]) was 3.3. The log10CFU/ml (Staphylococcus aureus [7]) was 2.6, the log10CFU/ml (Staphylococcus aureus [8]) was 3.2 and the log10CFU/ml (Staphylococcus aureus [9]) was 2. It also gave a log10CFU/ml (Staphylococcus aureus [10]) of 3, a log10CFU/ml (Staphylococcus aureus [11]) of 4 and a log10CFU/ml (Staphylococcus aureus [12]) of 1.7. The log10CFU/ml (Staphylococcus aureus [13]) was 2.9, the log10CFU/ml (Staphylococcus aureus [14]) was 4.2 and the log10CFU/ml (Staphylococcus aureus [15]) was 1.6. For the same compound, the Time (Staphylococcus aureus [16]) was greater than 48 h, the Time (Staphylococcus aureus [17]) was 24 h and the Time (Staphylococcus aureus [18]) was 12 h. For the same compound, the AUBC (Staphylococcus aureus [19]) was 54.8 log10CFU/ml.hr, the AUBC (Staphylococcus aureus [20]) was 56.7 log10CFU/ml.hr and the AUBC (Staphylococcus aureus [21]) was 46.2 log10CFU/ml.hr. It also gave an AUBC (Staphylococcus aureus [22]) of 80.1 log10CFU/ml.hr, an AUBC (Staphylococcus aureus [23]) of 61.9 log10CFU/ml.hr and an AUBC (Staphylococcus aureus [24]) of 97.4 log10CFU/ml.hr.

Reference: ChEMBL document CHEMBL1255300, “Pharmacodynamics of the antibacterial effect and emergence of resistance to tomopenem, formerly RO4908463/CS-023, in an in vitro pharmacokinetic model of Staphylococcus aureus infection” (Antimicrob Agents Chemother, 2008)
